Results on eleven compounds are retold here after ChEMBL document CHEMBL1152122, “New lithocholic and chenodeoxycholic piperazinylcarboxamides with antiproliferative and pro-apoptotic effects on human cancer cell lines” (2008).

The subject of assay [1] is GBM. Description: Cytotoxicity against human GBM cells at 50 uM after 24 hrs by neutral red uptake assay. The class given is functional, cell-based. An outline of the steps:
(§1)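 After 24 h, a single 50 µM dose was given for 24 or 48 h, with DMSO controls. Neutral red uptake for 3 h at 50 µg/mL final, with read-out at OD 570 nm. Viability expressed as % of untreated cells, four wells per line.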

For assay [2], the system named is HCT-116. The experiment in a line: Cytotoxicity against human HCT116 cells after 24 hrs by neutral red uptake assay. Type of assay: functional. Conditions: HCT-116, 24 h, read-out: LD50 (the source's name). An outline of the steps:
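Compounds added after 24 h for a 24 h dose-response, with DMSO vehicle controls. Neutral red 50 µg/mL final for 3 h, then fixation, acid-ethanol extraction and OD at 570 nm. LD50 taken from curves; mean ± standard error of ≥3 experiments.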

For assay [3], the system named is HCT-116. Description: Cytotoxicity against human HCT116 cells at 50 uM after 24 hrs by neutral red uptake assay. The class given is functional, cell-based. In a few lines:
as §1

Assay [4] concerns KMS-11. Description: Cytotoxicity against human KMS11 cells at 50 uM after 24 hrs by neutral red uptake assay. The class given is functional, cell-based. In a few lines: as §1
Assay [5] relates to KMS-11. The experiment in a line: Cytotoxicity against human KMS11 cells assessed as [3H]thymidine incorporation at 20 uM after 24 hrs. The class given is functional, cell-based. An outline of the steps: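 KMS-11 (multiple myeloma plasma-cell line) in RPMI 1640 with 5% FCS, seeded at 500,000 cells/well in triplicate at 37 °C, 5% CO2. After 24 h, drug or vehicle added in fresh medium. After 24 h, pulsed with 1 μCi/well [3H]thymidine. Cells trypsin/EDTA-detached, harvested onto glass filters, counted by scintillation. Output as % of untreated cells; three independent experiments.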
For orientation: Uptake of a labelled nucleoside into DNA is a usual measure of proliferation.

Assay [6] relates to GBM. The experiment in a line: Cytotoxicity against human GBM cells assessed as morphological changes at 12 uM after 24 hrs by neutral red uptake assay. Type of assay: functional, cell-based. An outline of the steps: (§2)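 Cells in RPMI 1640 with 10% FCS (GBM primary culture, HCT-116) or 5% FCS (KMS-11), 2 mM glutamine, antibiotics, used at 70–80% confluency. Morphology examined alongside neutral red uptake viability.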

The subject of assay [7] is HCT-116. Description: Cytotoxicity against human HCT116 cells assessed as morphological changes at 12 uM after 24 hrs by neutral red uptake assay. The class given is functional, cell-based. An outline of the steps:
as §2

The subject of assay [8] is KMS-11. Description: Cytotoxicity against human KMS11 cells assessed as morphological changes at 12 uM after 24 hrs by neutral red uptake assay. The class given is functional, cell-based. An outline of the steps:
as §2

Assay [9] has as its system KMS-11. The experiment in a line: Induction of apoptosis in human KMS11 cells at 10 uM after 24 hrs by PC5-labeled Apo2.7 antibody based flow cytometry. The class given is functional. An outline of the steps:
(§3)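 KMS-11 cells treated 24 h at the stated concentrations, then stained with the phycoerythrin-labeled APO2.7 antibody kit, which detects mitochondrial 7A6 antigen. Analysed by flow cytometry and reported as % APO2.7-positive cells.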

The test system of assay [10] is KMS-11. Description: Induction of apoptosis in human KMS11 cells at 40 uM after 24 hrs by PC5-labeled Apo2.7 antibody based flow cytometry. Type of assay: functional. In a few lines:
as §3

The test system of assay [11] is KMS-11. The experiment in a line: Induction of apoptosis in human KMS11 cells after 24 hrs by PC5-labeled Apo2.7 antibody based flow cytometry. Type of assay: functional, cell-based. An outline of the steps:
as §3

The test system of assay [12] is KMS-11. The experiment in a line: Induction of apoptosis in human KMS11 cells assessed as Cleavage of Mcl-1 after 24 hrs by Western blotting. The class given is functional, cell-based. In a few lines:
(§4)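 KMS-11 cells treated 24 h. 5×10^6 cells lysed 40 min on ice (10 mM Tris pH 7.6, 150 mM NaCl, 5 mM EDTA, 1% Triton X-100, PMSF, aprotinin), cleared at 10,000 g. Equal BCA-quantified protein run on reducing SDS-PAGE and transferred to PVDF. Primary antibodies (PARP-1, Mcl-1, IκBα, phospho-IκBα) overnight at 4 °C, then HRP secondary 30 min, chemiluminescent detection.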

The subject of assay [13] is KMS-11. Description: Induction of apoptosis in human KMS11 cells assessed as Cleavage of PARP-1 after 24 hrs by Western blotting. The class given is functional, cell-based. In a few lines:
as §4

In assay [14] the test system is KMS-11. Description: Induction of apoptosis in human KMS11 cells assessed as hyperphosphorylation of IkappaB after 24 hrs by Western blotting. Type of assay: functional, cell-based. In a few lines:
as §4
In general terms: A western blot detects proteins with antibodies after separation by electrophoresis.

The subject of assay [15] is KMS-11. Description: Induction of apoptosis in human KMS11 cells assessed as fragmentation of nuclei at 10 uM after 24 hrs […]. The class given is functional.
Assay [16] deals with KMS-11. Description: Induction of apoptosis in human KMS11 cells assessed as fragmentation of nuclei at 20 uM after 24 hrs […]. Type of assay: functional.
In assay [17] the test system is KMS-11. Description: Induction of apoptosis in human KMS11 cells assessed as DNA fragmentation at 5 uM after 24 hrs by Hoechst staining. The class given is functional, cell-based. An outline of the steps: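 KMS-11 cells on glass coverslips fixed in 2% formaldehyde 10 min and stained with Hoechst 33342 (1 µg/mL in PBS, 5 min). Nuclei viewed by epifluorescence microscopy under 350 nm excitation.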

Assay [18] deals with GBM. Description: Cytotoxicity against human GBM cells at 50 uM after 48 hrs by neutral red uptake assay. The class given is functional, cell-based. In a few lines:
as §1

Assay [19] relates to HCT-116. Description: Cytotoxicity against human HCT116 cells at 50 uM after 48 hrs by neutral red uptake assay. The class given is functional, cell-based. An outline of the steps: as §1
For assay [20], the system named is KMS-11. The experiment in a line: Cytotoxicity against human KMS11 cells at 50 uM after 48 hrs by neutral red uptake assay. Type of assay: functional, cell-based. An outline of the steps: as §1

The structures appear in SMILES notation. The source made the active and inactive calls. No cut-off for these calls is given here. Bounds are passed on as bounds.

As for `C[C@H](CCC(=O)N1CCN(C/C=C/c2ccccc2)CC1)[C@H]1CC[C@H]2[C@@H]3[C@H](O)C[C@@H]4C[C@H](O)CC[C@]4(C)[C@H]3CC[C@]12C`, the result in the assay with GBM [1], in the assay on HCT-116 [3], in the assay on KMS-11 [4], in the assay on KMS-11 [5], in the assay on GBM [6] and in the assay on HCT-116 [7] was Active. In addition, the result with KMS-11 [8], with KMS-11 [12], in the assay on KMS-11 [13], in the assay on KMS-11 [14] and in the assay with KMS-11 [17] was Active. Besides, the CC50 in the assay with HCT-116 [2] worked out at 18.5 µM. For the same compound, the Activity in the assay on KMS-11 [9] is 37%; with KMS-11 [10], 86%; in the assay with KMS-11 [11], “Dose-dependent effect”; in the assay on KMS-11 [15], 5%; in the assay with KMS-11 [16], 61%.
`C[C@H](CCC(=O)O)[C@H]1CC[C@H]2[C@@H]3CC[C@@H]4C[C@H](O)CC[C@]4(C)[C@H]3CC[C@]12C` [LITHOCHOLIC ACID]: the result in the assay on GBM [1], in the assay with HCT-116 [3], in the assay with KMS-11 [4], in the assay with GBM [18], in the assay with HCT-116 [19] and with KMS-11 [20] was inactive. The CC50 in the assay with HCT-116 [2] was above 50 µM.
Consider `C[C@H](CCC(=O)N1CCN(c2ccccn2)CC1)[C@H]1CC[C@H]2[C@@H]3[C@H](O)C[C@@H]4C[C@H](O)CC[C@]4(C)[C@H]3CC[C@]12C`, for which the result in the assay with GBM [1], in the assay on HCT-116 [3], with KMS-11 [4], in the assay with GBM [18], in the assay with HCT-116 [19] and in the assay on KMS-11 [20] was inactive. Further, the CC50 in the assay on HCT-116 [2] was above 50 µM.
For `c1ccc(N2CCNCC2)nc1`, the result in the assay on GBM [1], with HCT-116 [3], in the assay with KMS-11 [4], with GBM [18], with HCT-116 [19] and in the assay with KMS-11 [20] was inactive.
`C[C@H](CCC(=O)N1CCN(C/C=C/c2ccccc2)CC1)[C@H]1CC[C@H]2[C@@H]3CC[C@@H]4C[C@H](O)CC[C@]4(C)[C@H]3CC[C@]12C`: the outcome in the assay with GBM [1], with HCT-116 [3], with KMS-11 [4], in the assay on GBM [18], in the assay with HCT-116 [19] and with KMS-11 [20] was inactive. Further, the CC50 with HCT-116 [2] was above 50 µM.
Regarding `C[C@H](CCC(=O)N1CCN(c2ncccn2)CC1)[C@H]1CC[C@H]2[C@@H]3[C@H](O)C[C@@H]4C[C@H](O)CC[C@]4(C)[C@H]3CC[C@]12C`, in the assay on HCT-116 [2], the CC50 was determined as 30 µM.
`C[C@H](CCC(=O)N1CCN(c2ncccn2)CC1)[C@H]1CC[C@H]2[C@@H]3CC[C@@H]4C[C@H](O)CC[C@]4(C)[C@H]3CC[C@]12C`: the CC50 in the assay on HCT-116 [2] is 50 µM.
`C(=C\c1ccccc1)/CN1CCNCC1`: the result in the assay on GBM [1], with HCT-116 [3], with KMS-11 [4], in the assay on GBM [18], in the assay on HCT-116 [19] and with KMS-11 [20] was inactive.
For the compound `C[C@H](CCC(=O)N1CCN(c2ccccn2)CC1)[C@H]1CC[C@H]2[C@@H]3CC[C@@H]4C[C@H](O)CC[C@]4(C)[C@H]3CC[C@]12C`, in the assay on HCT-116 [2], the CC50 is 50 µM.
Turning to `c1cnc(N2CCNCC2)nc1`, the result with GBM [1], in the assay on HCT-116 [3], in the assay with KMS-11 [4], in the assay on GBM [18], in the assay on HCT-116 [19] and in the assay with KMS-11 [20] was inactive.
As for `C[C@H](CCC(=O)O)[C@H]1CC[C@H]2[C@@H]3[C@H](O)C[C@@H]4C[C@H](O)CC[C@]4(C)[C@H]3CC[C@]12C` [CHENODIOL], the outcome in the assay on GBM [1], in the assay with HCT-116 [3], with KMS-11 [4], in the assay with GBM [18], in the assay with HCT-116 [19] and with KMS-11 [20] was inactive. For the same compound, in the assay with HCT-116 [2], the CC50 was above 50 µM.
